Experimental data: PMC6452901 (Nature biomedical engineering, 2019)

Assays:
[1] = tested on: skin allograft (BALB/c donor); assay: Skin allograft rejection under tacrolimus immunosuppression; format: in vivo, C57BL/6 mice; settings: 2 mg/kg I.P.; treated PODs 7, 12 n = 6; untreated POD 7 n = 8
Procedure, shortened: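 Allograft recipients received tacrolimus 2 mg/kg i.p. or saline daily from POD −1 to POD 7, plus doses on PODs 9 and 11. FITC-labelled nanosensors (10 nmol by peptide) were given before transplant (POD −4) and on PODs 7 and 12, followed by 90-min urine collection. Urinary FITC was bead-purified with anti-FITC, converted to percent injected dose, and expressed as fold over pre-transplant; unpaired two-sided t-test.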

GzmB [2] = target: T1, GzmB (Mus musculus, UniProt P04187); assay: Tracking of cleaved fragments after in vivo GzmB cleavage; design: species or system C57BL/6 mice; settings: POD 7, VT750-labelled, 10 nmol by peptides, 90 minutes post administration, tissue homogenates
T1 sequence (P04187 21-247): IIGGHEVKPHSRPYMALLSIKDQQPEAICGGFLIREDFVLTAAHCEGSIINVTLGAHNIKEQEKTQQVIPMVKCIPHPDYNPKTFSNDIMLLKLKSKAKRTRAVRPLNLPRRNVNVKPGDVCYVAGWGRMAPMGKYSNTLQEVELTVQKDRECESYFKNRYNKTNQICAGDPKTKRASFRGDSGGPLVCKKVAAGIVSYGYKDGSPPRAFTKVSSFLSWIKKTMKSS

[3] = tested on: skin allograft and isograft; format: in vivo, C57BL/6 mice; settings: POD 7 (peak), i.v., surface-labeled, mice with both grafts, n = 5
[4] = Clearance of residual urine fluorescence after a single injection; format: in vivo, mice; settings: n = 3
[5] = tested on: membrane attack complex (MAC); assay: ELISA of membrane attack complex; design: species or system human; settings: serum samples, MicroVue CH50 Eq EIA, after 1 hour, n = 3
Procedure, shortened: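 Human control serum was mixed with activity nanosensors, and complement was triggered with heat-aggregated gamma globulin. Fluorescence was read for 1 h, then supernatants were assayed for membrane attack complex by CH50-equivalent EIA, which is proportional to CH50 U. Data are means ± s.e.m., n = 3, compared by one-way ANOVA with Tukey post-test.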

murine Granzyme B = target: T2, murine Granzyme B (Mus musculus, UniProt P04187); assay: In vitro protease cleavage assay of nanosensors with recombinant GzmB; format: biochemical
T2 sequence (P04187 21-247): T1 sequence (P04187 21-247)
Procedure, shortened: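 Candidate GzmB substrates (6–12-mer, Ile at P4, Asp at P1) were conjugated to iron-oxide nanoparticles. They were incubated with recombinant GzmB in PBS + 1% BSA at 37 °C with fluorescence monitoring. Fluorescence traces were fitted to compare initial cleavage velocities.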

[6] = tested on: GzmB activity in skin allograft; assay: Urinary prediction of acute rejection in skin graft mice; format: in vivo, C57BL/6 mice; settings: FITC-labelled, 10 nmol by peptides, urine collected for 90 minutes, n = 6
Procedure, shortened: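 This was a paired design in C57BL/6 recipients of BALB/c tail-skin grafts. FITC-labelled nanosensors (10 nmol by peptide) were dosed at POD −4 and at post-transplant days, and mice voided over plates for 90 min. Urinary FITC was captured on anti-FITC magnetic beads and quantified against a free-FITC ladder. Values were volume-normalised to percent injected dose, scaled to pre-transplant mean and variance; one-way ANOVA with Dunnett post-test.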

Immunogenicity study = format: in vivo, C57BL/6 mice; settings: 10 nmol I.P., with or without complete Freund's adjuvant, total serum IgG, n = 3
Procedure, shortened: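 On day 0, C57BL/6 mice received a single i.p. dose in one of five arms: free GzmB substrate peptide (10 nmol), nanosensors (10 nmol by peptide), nanosensors plus complete Freund's adjuvant, chicken ovalbumin (100 μg) plus CFA, or saline. Serum came from retro-orbital blood, was spun at 3,500 G for 5 min and stored at −80°C. Total IgG was then quantified by immunoassay.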

GzmB [7] = target: T1, GzmB; assay: In vivo GzmB activity imaging with NIR activatable probe; design: species or system C57BL/6 mice; settings: 10 nmol by peptide, organs excised at 24 hours

C=CC[C@@H]1/C=C(\C)C[C@H](C)C[C@H](OC)[C@H]2O[C@@](O)(C(=O)C(=O)N3CCCC[C@H]3C(=O)O[C@H](/C(C)=C/[C@@H]3CC[C@@H](O)[C@H](OC)C3)[C@H](C)[C@@H](O)CC1=O)[C@H](C)C[C@@H]2OC [Tacrolimus]
nanosensor urine signals of treated versus untreated allograft mice [1]: blunted compared to untreated mice

(FITC)AIEFDSGc [activity nanosensors]
fluorescence in kidneys, allograft compared to isograft mice (GzmB [2]): 3 fold
signal increase in skin allograft over skin isograft [3]: 4 fold
time to full clearance of residual urinary fluorescence [4]: ≤ 2 days
MAC formation (complement activation by a foreign surface) [5]: no elevation in MAC formation
activation (fluorescence) in samples that contained recombinant GzmB (murine Granzyme B; saline, plasma or serum samples spiked with GzmB, 6 nM by NP, 300 nM by peptide, 37 °C, 60 minutes): markedly activated
post-graft urine signals from allograft recipients versus pre-graft baseline [6]: significantly elevated as early as POD 5
induction of neutralizing antibodies (Immunogenicity study): do not induce neutralizing antibodies

AIEFD|SG
initial cleavage velocity by recombinant GzmB (murine Granzyme B; library of 13 candidate substrates conjugated to IONPs, n = 4): highest initial cleavage velocity

kGGsIEFDSGGGs{PRA}c [activatable probe]
probe activation in tissues, allograft versus isograft mice (GzmB [7]): significantly increased in allograft skin but statistically equivalent in all major organs
